IC50 and Ki data for twelve compounds are collected here from ChEMBL document CHEMBL1132454 (J Med Chem, 1999).

A value given as a limit tells only on which side of the number the result lay.

Assay [1] concerns the target T1, Sodium-dependent dopamine transporter (Rattus norvegicus, UniProt P23977). Put plainly: Inhibition of Dopamine uptake in male Sprague-Dawley rats using [3H]DA ligand.
For assay [2], the target named is T1, Sodium-dependent dopamine transporter. Nature of the assay: (§1) Binding affinity Sprague-Dawley rats using [3H]WIN-35428 ligand. In short, it runs like this: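 Rat caudate-putamen membranes washed in ice-cold Krebs-HEPES pH 7.4, ~0.3% w/v (150–300 μg protein). Drug added 5 min before 1.5 nM [3H]WIN 35,428; 1 h on ice; filtration.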
In assay [3] the target is T2, Norepinephrine transporter (Rattus norvegicus, UniProt Q9WTR4). Nature of the assay: The compound was tested for binding affinity nisoxatine ligand; IA = inactive. In short, it runs like this: (§2)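 Rat frontal cortex membranes (male Sprague–Dawley) in 50 mM Tris/120 mM NaCl/5 mM KCl pH 7.4; 8 mg wet tissue with 0.5 nM [3H]nisoxetine, 60 min at 0–4 °C; 1 μM desipramine for nonspecific; filtration, scintillation counting.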
T2 sequence (Q9WTR4 whole entry): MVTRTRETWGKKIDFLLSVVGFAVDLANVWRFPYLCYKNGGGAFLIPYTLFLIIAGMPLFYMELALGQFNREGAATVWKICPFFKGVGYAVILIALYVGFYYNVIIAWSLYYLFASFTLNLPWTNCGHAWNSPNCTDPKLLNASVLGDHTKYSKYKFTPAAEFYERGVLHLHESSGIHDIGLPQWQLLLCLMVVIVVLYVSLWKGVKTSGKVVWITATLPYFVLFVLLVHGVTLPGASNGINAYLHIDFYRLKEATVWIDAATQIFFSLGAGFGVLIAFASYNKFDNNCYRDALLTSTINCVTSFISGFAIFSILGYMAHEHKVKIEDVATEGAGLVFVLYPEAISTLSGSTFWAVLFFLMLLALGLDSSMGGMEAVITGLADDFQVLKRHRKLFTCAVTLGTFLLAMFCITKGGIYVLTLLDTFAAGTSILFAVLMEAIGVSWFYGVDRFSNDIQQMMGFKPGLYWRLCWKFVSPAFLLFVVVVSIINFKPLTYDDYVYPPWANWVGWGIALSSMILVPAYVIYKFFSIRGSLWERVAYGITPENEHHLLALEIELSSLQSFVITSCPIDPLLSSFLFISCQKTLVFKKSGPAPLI

Assay [4] has as its target T3, Sodium-dependent serotonin transporter (Rattus norvegicus, UniProt P31652). Nature of the assay: Binding affinity against Serotonin transporter in male Sprague-Dawley rats using [3H]paroxetine ligand; IA = inactive. The method in brief:
(§3)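 Frozen rat midbrain membranes in 50 mM Tris, 120 mM NaCl, 5 mM KCl pH 7.4; 1.5 mg wet tissue per tube with 0.2 nM [3H]paroxetine, 90 min at room temperature; nonspecific defined with 1 μM citalopram; filtration and scintillation counting.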

Assay [5] concerns the target T2, Norepinephrine transporter. Nature of the assay: (§4) The compound was tested for binding affinity nisoxatine ligand. In short, it runs like this: as §2
Assay [6] in a line: (§5) Binding affinity of Sigma opioid receptor type 1 in Guinea pig brain membranes using [3H]pentazocine ligand. The assay is classed as cell membranes, Membrane. In short, it runs like this:
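σ1 sites: guinea pig brain membranes minus cerebella (350–500 μg protein) with 3 nM [3H](+)-pentazocine in 50 mM Tris-HCl pH 8.0, 120 min at 25 °C; 10 μM haloperidol for nonspecific; filtration on polyethyleneimine-soaked filters. IC50 converted to Ki via Cheng–Prusoff.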

In assay [7] the target is T3, Sodium-dependent serotonin transporter. Put plainly: (§6) Binding affinity against Serotonin transporter in male Sprague-Dawley rats using [3H]paroxetine ligand. In short, it runs like this: as §3
Assay [8] has as its target Sigma intracellular receptor 2 (Rattus norvegicus, UniProt Q5U3Y7). Put plainly: The compound was tested for binding affinity of Sigma opioid receptor type 2 in rat liver membranes using [3H]DTG ligand. The assay is classed as cell membranes, Membrane. In short, it runs like this:
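σ2 sites: male Sprague–Dawley rat liver membranes (160 μg protein), 5 nM [3H]DTG plus 1 μM dextrallorphan masking σ1, 50 mM Tris-HCl pH 8.0, 120 min at 25 °C; 10 μM haloperidol nonspecific; filtration. IC50 converted to Ki by Cheng–Prusoff.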

The target in assay [9] is T1, Sodium-dependent dopamine transporter. The assay is described as §1. In short, it runs like this: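 Rat caudate-putamen membranes washed in modified Krebs-HEPES buffer, pH 7.4; 150-300 μg protein per tube. Filtration read-out; Ki by nonlinear least-squares fit; at least three independent experiments.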
The source holds these as a separate data set.

Assay [10] has as its target T2, Norepinephrine transporter. The assay is described as §4. In short, it runs like this:
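Male Sprague-Dawley rat frontal cortex membranes in 50 mM Tris, 120 mM NaCl, 5 mM KCl, pH 7.4; 8 mg original wet tissue per tube. Incubation with 0.5 nM [3H]nisoxetine for 60 min at 0-4 °C. Nonspecific binding with 1 μM desipramine. Filtration and scintillation counting; Ki from at least three experiments in triplicate.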
The source holds these as a separate data set.

In assay [11] the target is T3, Sodium-dependent serotonin transporter. Described as §6. The method in brief:
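Male Sprague-Dawley rat midbrain membranes in 50 mM Tris, 120 mM NaCl, 5 mM KCl, pH 7.4; 1.5 mg original wet tissue per tube. Incubation with 0.2 nM [3H]paroxetine for 90 min at room temperature. Nonspecific binding with 1 μM citalopram. Filtration and scintillation counting; Ki from at least three experiments in triplicate.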
The source holds these as a separate data set.

The nature of assay [12]: as §5. It counts as cell membranes, Membrane. In short, it runs like this:
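Guinea pig brain membranes (minus cerebella), 350–500 μg protein, with 3 nM [3H](+)-pentazocine in 50 mM Tris-HCl pH 8.0 for 120 min at 25 °C. Nonspecific binding with 10 μM haloperidol. Filtration, then overnight extraction and counting. IC50 from curve fit, converted to Ki by Cheng-Prusoff.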
The source holds these as a separate data set.

T3 sequence (P31652 whole entry): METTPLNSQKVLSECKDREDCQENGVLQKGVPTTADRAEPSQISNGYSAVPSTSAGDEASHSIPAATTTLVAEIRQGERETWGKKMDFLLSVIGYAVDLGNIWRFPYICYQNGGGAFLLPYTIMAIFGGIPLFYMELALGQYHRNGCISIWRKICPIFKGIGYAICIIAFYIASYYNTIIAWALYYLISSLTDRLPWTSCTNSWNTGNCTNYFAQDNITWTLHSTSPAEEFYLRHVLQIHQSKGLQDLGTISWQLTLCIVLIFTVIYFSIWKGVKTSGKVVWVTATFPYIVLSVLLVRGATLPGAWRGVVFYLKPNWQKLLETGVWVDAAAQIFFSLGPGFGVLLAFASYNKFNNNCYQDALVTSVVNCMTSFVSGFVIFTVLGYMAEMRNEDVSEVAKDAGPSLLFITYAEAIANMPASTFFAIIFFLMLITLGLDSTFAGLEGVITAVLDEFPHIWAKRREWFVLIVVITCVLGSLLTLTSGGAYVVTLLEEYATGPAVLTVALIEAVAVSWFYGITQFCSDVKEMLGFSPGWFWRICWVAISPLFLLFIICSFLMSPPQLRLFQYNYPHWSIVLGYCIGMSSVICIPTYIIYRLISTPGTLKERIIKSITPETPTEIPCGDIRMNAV
T1 sequence (P23977 whole entry): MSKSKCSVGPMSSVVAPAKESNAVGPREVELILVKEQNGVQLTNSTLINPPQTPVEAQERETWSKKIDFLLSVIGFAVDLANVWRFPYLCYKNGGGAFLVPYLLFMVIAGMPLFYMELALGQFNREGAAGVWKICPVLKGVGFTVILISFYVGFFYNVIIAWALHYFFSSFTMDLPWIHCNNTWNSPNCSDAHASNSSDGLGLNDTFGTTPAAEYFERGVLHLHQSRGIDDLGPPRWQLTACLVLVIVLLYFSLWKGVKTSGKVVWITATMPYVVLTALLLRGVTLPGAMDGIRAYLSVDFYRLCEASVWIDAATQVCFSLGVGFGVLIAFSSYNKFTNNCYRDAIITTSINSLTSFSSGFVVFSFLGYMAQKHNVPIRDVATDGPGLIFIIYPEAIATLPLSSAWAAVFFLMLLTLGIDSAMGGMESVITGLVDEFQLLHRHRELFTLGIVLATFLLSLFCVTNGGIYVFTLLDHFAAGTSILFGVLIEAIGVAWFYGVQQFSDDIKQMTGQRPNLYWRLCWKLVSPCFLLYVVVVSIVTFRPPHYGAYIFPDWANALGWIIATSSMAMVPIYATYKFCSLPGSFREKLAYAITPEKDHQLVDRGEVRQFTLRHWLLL
Chain of Sigma intracellular receptor 2 (Q5U3Y7 whole entry, looked up): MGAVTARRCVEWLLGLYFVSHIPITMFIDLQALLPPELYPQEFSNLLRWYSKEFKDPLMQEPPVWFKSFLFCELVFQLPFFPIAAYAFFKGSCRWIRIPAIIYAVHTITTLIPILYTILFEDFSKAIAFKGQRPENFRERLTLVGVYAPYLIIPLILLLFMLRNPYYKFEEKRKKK

The IC50 is the concentration needed to halve the response being measured. A high value points to a need for much substance. One may read the Ki as the dissociation constant of the complex between target and ligand, obtained from inhibition or displacement. `Clc1ccccc1N1CCN(CCCn2c3ccccc3c3ccccc32)CC1` gave an IC50 in assay [1] of 2770 nM. Also, the Ki in [2] is 113000 nM; in [3], “Not Active”; in assay [4], “Not Active”.
For the compound `C[C@H]1CN(CCCn2c3ccccc3c3ccccc32)C[C@H](C)N1C`, in assay [1], the IC50 amounted to 472 nM. Moreover, the Ki in assay [2] is 436 nM; in assay [5], 9370 nM; in assay [6], 552 nM; in assay [7], 373 nM; in assay [8], 230 nM.
In [1], `C[C@H]1CN(CCCn2c3ccccc3c3ccccc32)C[C@H](C)N1CCCc1ccccc1` gave an IC50 of 639 nM. The Ki was determined as 263 nM in assay [2]; 2490 nM in assay [5]; 104 nM in assay [6]; 44.5 nM in assay [7]; 145 nM in [8].
In [1], `C[C@H]1CN(CCCN(c2ccccc2)c2ccccc2)C[C@H](C)N1` returned an IC50 of 1060 nM. Further, the Ki was 813 nM in assay [2]; 6810 nM in assay [5]; 138 nM in assay [6]; 13100 nM in assay [7]; 351 nM in assay [8].
With `C[C@H]1CN(CCCN(c2ccccc2)c2ccccc2)C[C@H](C)N1CCCc1ccccc1`, the half-inhibitory concentration (IC50) in [1] is 36.6 nM. In addition, the Ki in assay [2] was 61 nM; in assay [5] it was 3640 nM; in assay [6] it was 97.2 nM; in assay [7], 219 nM; in assay [8] it was 183 nM.
As to `C[C@H]1CN(CCCn2c3ccccc3c3cc([N+](=O)[O-])ccc32)C[C@H](C)N1`, in assay [1], the half-inhibitory concentration (IC50) came out at 111 nM. The Ki came out at 109 nM in assay [2]; 4580 nM in assay [5]; 596 nM in [6]; 1170 nM in [7]; 193 nM in assay [8].
Consider `C[C@H]1CN(CCCn2c3ccc(Br)cc3c3cc(Br)ccc32)C[C@H](C)N1`, for which the Ki came to 3890 nM in assay [2]; 1300 nM in assay [5]; 4420 nM in [6]; 1130 nM in assay [7]; 675 nM in assay [8].
Consider `C[C@H]1CN(CCCn2c3ccc([N+](=O)[O-])cc3c3cc([N+](=O)[O-])ccc32)C[C@H](C)N1`, for which the Ki in assay [9] was 174000 nM; in assay [10], 3660 nM; in assay [11] it was 1850 nM. Further, the IC50 in assay [1] amounted to 3670 nM.
Regarding `C[C@H]1CN(CCCn2c3ccccc3c3cc(N)ccc32)C[C@H](C)N1`, the Ki came out at 2400 nM in assay [2]; 13900 nM in assay [5]; 5720 nM in assay [6]; 2100 nM in [7]; 1660 nM in assay [8].
As to `C[C@@H]1CN(CCCn2c3ccc(Br)cc3c3cc(Br)cc(Br)c32)C[C@@H](C)N1`, the Ki is 30300 nM in assay [9], 8540 nM in [10], more than 6000 nM in [12] and 1610 nM in assay [11].
On to `c1ccc(N2CCN(CCCn3c4ccccc4c4ccccc43)CC2)cc1`, for which the midpoint of inhibition in assay [1], the IC50, lay at 1820 nM. For the same compound, the Ki in assay [2] was 4930 nM; in assay [5] it was 4120 nM; in assay [4] it was “Not Active”.
Turning to `C[C@@H]1CN(CCCn2c3ccccc3c3ccccc32)C[C@H](C)N1` [RIMCAZOLE], the IC50 in assay [1] turned out to be 140 nM. The Ki stood at 224 nM in assay [2], 2160 nM in [5] and 825 nM in assay [7].
